The values below come from ChEMBL document CHEMBL2346638, “Secondary amines containing one aromatic nitro group: preparation, nitrosation, sustained nitric oxide release, and the synergistic effects of released nitric oxide and an arginase inhibitor on vascular smooth muscle cell proliferation” (Bioorg Med Chem, 2013).

For orientation: half-life means the time in which the quantity being followed falls by half. As a reminder, the inhibition is the change of the read-out against control, counted positive when it falls.

The test system of data set [1] is HASMC. Nature of the data set: Antiproliferative activity against HASMC using calcein AM and ethidium homodimer-1 at <= 20 uM by LIVE/DEAD assay. It counts as functional, cell-based. The note with it: Homo sapiens. In short, it runs like this:
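HASMCs in black plates were exposed for 96 h to compound at 0.1–20 µM in medium with 1% DMSO. Floating dead cells were pelleted, washed in PBS and returned to their wells. Cells were stained with Eth-1 (0.5 µM) and calcein AM (0.25 µM) for 45 min at room temperature, then read at ex/em 495/530 and 528/645 nm. Triplicate; t-test versus vehicle.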

Data set [2] concerns HASMC. Description: Induction of cell proliferation in HASMC at 0.1 to 5 uM after 96 hrs by MTT assay. The note with it: human. In kind it is cell-based. (Tetrazolium assays rely on reduction of a dye to a coloured formazan, in cell work by metabolically active cells.)
For data set [3], the system named is HASMC. Description: Induction of nitric oxide release in HASMC at 5 to 20 uM after 60 mins by DAF-FM DA assay. It counts as functional, cell-based. The note with it: Homo sapiens.
Data set [4] can be described thus: Half life of the compound. In kind it is physicochemical. In short, it runs like this:
(§1)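 Nitrosated compound was stirred in 1X PBS at 0.0125 M (0.0250 M NO) at room temperature. Aliquots were taken hourly to 12 h, every 4 h to 24 h, every 8 h to 48 h, then every 24 h. Aliquots were centrifuged and triplicate supernatants mixed with Griess reagent for 5 min. Absorbance at 550 nm was plotted against time.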

Data set [5] is described as follows: Induction of nitric oxide release in phosphate buffered saline up to 20 days by Griess reagent test. In kind it is physicochemical. On the set-up: concentration or dose not given beside the values. The conditions noted are these: buffer, 480 h. In outline: as §1
(In general: Griess reagent forms a coloured azo dye with nitrite.)

For data set [6], the system named is HASMC. Description: Antiproliferative activity against HASMC at <= 20 uM after 96 hrs by MTT assay. In kind it is functional, cell-based. The note with it: Homo sapiens. In outline: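 Serum-starved HASMCs (3000–3500 cells/well) received compound in complete SMC medium (2% FBS) with 1% DMSO at 0.1, 1, 5, 10 or 20 µM for 48 h. Fresh medium was then added and cells grew a further 48 h (96 h total). MTT 4–6 h at 37 °C, solubilized, A570 as % of medium-only control; 1% DMSO vehicle; triplicate; t-test versus vehicle.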

Data set [7] can be described thus: Nitrosation of the compound in glacial acetic acid/tetrahydrofuran after 24 to 48 hrs by IR spectroscopy analysis. It counts as physicochemical.
The subject of data set [8] is HASMC. Description: Induction of nitric oxide release in HASMC at 0.001 to 5 mM after 60 mins by DAF-FM DA assay. The conditions noted are these: Homo sapiens.
The test system of data set [9] is HASMC. Description: Antiproliferative activity against HASMC at 1 mM after 96 hrs by MTT assay. The conditions noted are these: Homo sapiens. In kind it is functional. In outline:
(§2)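 HASMCs at passage six or later were seeded at 3000–3500 cells/well, attached 16–24 h at 37 °C, then serum-starved 24–48 h. iNOS was induced with LPS (50 µg/mL) plus IFN-γ (50 ng/mL) for 6 h at 37 °C. ABH was then given in SMC medium at 1, 10, 100 µM, 1.0 and 5.0 mM over two 48 h feeds. MTT absorbance was read at 570 nm; duplicate determinations.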

In data set [10] the test system is HASMC. Nature of the data set: Antiproliferative activity against HASMC at 5 mM after 96 hrs by MTT assay. In kind it is functional. The conditions noted are these: Homo sapiens. In short, it runs like this:
as §2

Activity calls are given as the source filed them. The rule behind the calls is not given here.

As for `CCCCCCCN(N=O)c1cccc(N(CCCCCCC)N=O)c1[N+](=O)[O-]`, the outcome in the data set with HASMC [1] and in the data set on HASMC [6] was Active. Further, the Activity result with HASMC [2] is on record as “Toxic”; in [5], 2.02%; in [7] it was 100%. Also, the outcome in the data set on HASMC [3] was inactive. For the same compound, in [4], the half-life is 126 h.
On to `N[C@@H](CCCCB(O)O)C(=O)O`, for which the result in the data set on HASMC [8] was Active. The same compound came in with an inhibition at 1000 µM in the data set with HASMC [9] of 35%. This compound came in with an inhibition at 5000 µM in the data set with HASMC [10] of 48%.
